Source: ChEMBL document CHEMBL1125769 (J Med Chem, 1991)
Several values for one entry are separate records, joined by “and”; a condition that tells them apart may be missing. Identical values can stand only once. Square brackets hold non-standard residues; d marks the D form. Peptide text beside a SMILES is read from it. NMeA = CN[C@@H](C)C(=O)O; Ac5c = NC1(C(=O)O)CCCC1; Aib = CC(C)(N)C(=O)O; Sar = CNCC(=O)O

How the values were obtained:
[1] = tested on: Rattus norvegicus; test: in vivo antagonist activity (ANG II like) is expressed by blood pressure increase (mHg) produced by […] iv injection of compound in rats; format: functional
How it was run: (§1)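 Rat blood pressure assay after Regoli et al.; residual ANG II-like activity read as mmHg rise in blood pressure following a one microgram intravenous bolus of compound; n = 5.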

[2] = organism: Rattus norvegicus; test: In vitro antagonist activity expressed as pA2 was measured in rat uterus
[3] = target: T1, Angiotensin II receptor (Rattus norvegicus) (UniProt P29089+P25095+P35351); test: In vitro agonist activity relative to angiotensin II measured in rabbit aorta strip assay.; format: functional, tissue-based
[4] = target: T1, Angiotensin II receptor (Rattus norvegicus); test: In vivo agonist activity expressed as percent activity relative to angiotensin II in rat blood pressure assay.; format: functional, organism-based
How it was run: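 Rat blood pressure (pressor) assay in vivo, after Regoli et al.; ANG II-like activity given as percent activity relative to ANG II; n = 5.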

[5] = organism: Oryctolagus cuniculus; test: In vitro agonist activity expressed as percent activity relative to ANG II was measured in rabbit aorta strip assay; format: functional
[6] = tested on: Rattus norvegicus; test: In vivo antagonist activity (ANG II like) expressed as blood pressure increase […] produced by […] iv injection of compound in rats; format: functional; how it was run: as §1
[7] = target: T2, Angiotensin II receptor (Rattus norvegicus, UniProt P29089+P25095+P35351); test: In vitro antagonist activity (ANG II like) expressed as percent activity relative to ANG II in rabbit aorta strip assay.; format: functional, tissue-based
T2 sequence (P29089 whole entry): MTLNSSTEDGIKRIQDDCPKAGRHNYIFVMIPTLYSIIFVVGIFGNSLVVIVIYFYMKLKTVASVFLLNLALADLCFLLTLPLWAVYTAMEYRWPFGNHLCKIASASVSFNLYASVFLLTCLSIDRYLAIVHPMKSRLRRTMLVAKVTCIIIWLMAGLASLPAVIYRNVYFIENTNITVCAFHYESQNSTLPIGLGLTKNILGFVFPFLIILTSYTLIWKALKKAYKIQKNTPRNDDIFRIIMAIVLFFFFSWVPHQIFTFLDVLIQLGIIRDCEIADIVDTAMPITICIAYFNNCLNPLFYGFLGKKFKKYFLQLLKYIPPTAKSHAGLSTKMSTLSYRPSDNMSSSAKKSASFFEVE
T2 sequence (P25095 whole entry): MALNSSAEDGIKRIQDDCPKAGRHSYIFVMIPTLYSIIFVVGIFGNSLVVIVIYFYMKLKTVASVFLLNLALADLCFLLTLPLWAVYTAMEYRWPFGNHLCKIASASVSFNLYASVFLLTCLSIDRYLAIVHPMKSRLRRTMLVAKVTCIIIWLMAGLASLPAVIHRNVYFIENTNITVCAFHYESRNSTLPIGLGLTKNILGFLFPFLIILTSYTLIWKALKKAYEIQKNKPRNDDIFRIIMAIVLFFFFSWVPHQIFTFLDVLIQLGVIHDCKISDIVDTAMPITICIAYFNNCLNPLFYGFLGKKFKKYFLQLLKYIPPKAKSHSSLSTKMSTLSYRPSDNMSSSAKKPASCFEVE
T2 sequence (P35351 whole entry): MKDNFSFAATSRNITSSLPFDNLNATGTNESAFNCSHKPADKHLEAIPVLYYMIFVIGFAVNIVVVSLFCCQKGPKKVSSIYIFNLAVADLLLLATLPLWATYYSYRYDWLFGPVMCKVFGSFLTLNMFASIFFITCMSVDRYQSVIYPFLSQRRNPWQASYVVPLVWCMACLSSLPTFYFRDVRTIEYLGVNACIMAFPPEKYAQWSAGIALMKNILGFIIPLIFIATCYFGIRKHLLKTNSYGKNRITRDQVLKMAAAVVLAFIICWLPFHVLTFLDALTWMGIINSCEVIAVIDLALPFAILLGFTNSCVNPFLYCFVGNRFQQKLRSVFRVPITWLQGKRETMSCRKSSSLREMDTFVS

[8] = target: T1, Angiotensin II receptor (Rattus norvegicus); test: In vivo antagonist activity (ANG II like) expressed by blood pressure increase (mHg) produced by […] iv injection of compound in rats; format: functional, organism-based; how it was run: as §1

| Activity [3] [%] | pA2 [7] | Structure (SMILES) | Activity [4] | ID50 (ng min-1 rat-1) [8] | further results |
| --- | --- | --- | --- | --- | --- |
| 0.5 | – | CC[C@H](C)[C@H](NC(=O)[C@H](Cc1ccc(O)cc1)NC(=O)[C@@H](NC(=O)[C@H](CCCN=C(N)N)NC(=O)CNC)C(C)C)C(=O)N[C@@H](Cc1c[nH]cn1)C(=O)N1CCC[C@H]1C(=O)N[C@@H](C)C(=O)O | 15.1% and 10% | – | Activity [5]: 0%; ID50 [6]: 7.92 ng min-1 rat-1 and 15 ng min-1 rat-1 |
| 180 | – | CC[C@H](C)[C@H](NC(=O)[C@H](Cc1ccc(O)cc1)NC(=O)[C@@H](NC(=O)[C@H](CCCN=C(N)N)NC(=O)CNC)C(C)C)C(=O)N[C@@H](Cc1c[nH]cn1)C(=O)N1CCC[C@H]1C(=O)N[C@@H](Cc1ccccc1)C(=O)O | 125% | – | – |
| 250 | – | CNCC(=O)N[C@@H](CCCN=C(N)N)C(=O)N[C@H](C(=O)N[C@@H](Cc1ccc(O)cc1)C(=O)N1CSC(C)(C)[C@@H]1C(=O)N[C@@H](Cc1c[nH]cn1)C(=O)N1CCC[C@H]1C(=O)N[C@@H](Cc1ccccc1)C(=O)O)C(C)C | 100% | – | – |
| 0 | 8.3 | CC[C@H](C)[C@H](NC(=O)[C@@H]1CCCN1C(=O)[C@H](Cc1c[nH]cn1)NC(=O)[C@@H](NC(=O)[C@H](Cc1ccc(O)cc1)NC(=O)[C@H](C)NC(=O)[C@H](CCCN=C(N)N)NC(=O)CNC)[C@@H](C)CC)C(=O)O (H-[Sar]RAYIHPI-OH) | 7.5% | 25 | – |
| 0 | 8.7 | CC[C@H](C)[C@H](NC(=O)[C@@H]1CCCN1C(=O)[C@H](Cc1c[nH]cn1)NC(=O)[C@@H]1CCCN1C(=O)[C@H](Cc1ccc(O)cc1)NC(=O)[C@@H](NC(=O)[C@H](CCCN=C(N)N)NC(=O)CNC)C(C)C)C(=O)O (H-[Sar]RVYPHPI-OH) | – | 20 | – |
| 0 | 7 | CC[C@H](C)[C@H](NC(=O)[C@@H]1CCCN1C(=O)[C@H](Cc1c[nH]cn1)NC(=O)[C@@H](NC(=O)[C@H](Cc1ccc(O)cc1)NC(=O)C(C)(C)NC(=O)[C@H](CCCN=C(N)N)NC(=O)CNC)[C@@H](C)CC)C(=O)O (H-[Sar]R[Aib]YIHPI-OH) | 3% | 50 | – |
| 0 | 8.9 | CC[C@H](C)[C@H](NC(=O)[C@@H]1CCCN1C(=O)[C@H](Cc1c[nH]cn1)NC(=O)[C@@H](NC(=O)[C@H](Cc1ccc(O)cc1)NC(=O)[C@H](C)N(C)C(=O)[C@H](CCCN=C(N)N)NC(=O)CNC)[C@@H](C)CC)C(=O)O (H-[Sar]R[NMeA]YIHPI-OH) | – | 25 | – |
| 0 | < 6 | CC[C@@H](C)[C@@H](NC(=O)[C@H](Cc1ccc(O)cc1)NC(=O)[C@H](C)N(C)C(=O)[C@H](CCCN=C(N)N)NC(=O)CNC)C(=O)N[C@@H](Cc1c[nH]cn1)C(=O)N1CCC[C@H]1C(=O)NC(Cc1ccccc1)C(=O)O (stereo in doubt) | 10% | 100 | – |

Second part, the compound before the results:

| Structure (SMILES) | Activity [3] [%] | pA2 [7] | Activity [4] | ID50 (ng min-1 rat-1) [8] | further results |
| --- | --- | --- | --- | --- | --- |
| CC[C@H](C)[C@H](NC(=O)[C@@H]1CSCN1C(=O)[C@H](Cc1c[nH]cn1)NC(=O)[C@@H](NC(=O)[C@H](Cc1ccc(O)cc1)NC(=O)[C@@H](NC(=O)[C@H](CCCN=C(N)N)NC(=O)CNC)C(C)C)[C@@H](C)CC)C(=O)O | – | – | – | – | ID50 [1]: 12.5 ng min-1 rat-1; pA2 [2]: 7.2 |
| CC[C@H](C)[C@H](NC(=O)[C@H](Cc1ccc(O)cc1)NC(=O)[C@H](C)NC(=O)[C@H](CCCN=C(N)N)NC(=O)[C@@H](N)CC(=O)O)C(=O)N[C@@H](Cc1c[nH]cn1)C(=O)N1CCC[C@H]1C(=O)N[C@@H](Cc1ccccc1)C(=O)O (H-DRAYIHPF-OH) | – | – | 80.5% | – | – |
| CC[C@H](C)[C@H](NC(=O)[C@H](Cc1ccc(O)cc1)NC(=O)[C@@H]1CCCN1C(=O)[C@H](CCCN=C(N)N)NC(=O)[C@@H](N)CC(=O)O)C(=O)N[C@@H](Cc1c[nH]cn1)C(=O)N1CCC[C@H]1C(=O)N[C@@H](Cc1ccccc1)C(=O)O (H-DRPYIHPF-OH) | – | – | 53% | – | – |
| CC[C@H](C)[C@H](NC(=O)[C@H](Cc1ccc(O)cc1)NC(=O)C1(NC(=O)[C@H](CCCN=C(N)N)NC(=O)[C@@H](N)CC(=O)O)CCCC1)C(=O)N[C@@H](Cc1c[nH]cn1)C(=O)N1CCC[C@H]1C(=O)N[C@@H](Cc1ccccc1)C(=O)O (H-DR[Ac5c]YIHPF-OH) | – | – | 2% | – | – |
| CC(C)[C@H](NC(=O)[C@H](Cc1ccc(O)cc1)NC(=O)C1(NC(=O)[C@H](CCCN=C(N)N)NC(=O)[C@@H](N)CC(=O)O)CCCC1)C(=O)N[C@@H](Cc1c[nH]cn1)C(=O)NC1(C(=O)N[C@@H](Cc2ccccc2)C(=O)O)CCCC1 (H-DR[Ac5c]YVH[Ac5c]F-OH) | – | – | 1.5% | – | – |
| CC(C)[C@H](NC(=O)[C@H](Cc1ccc(O)cc1)NC(=O)C1(NC(=O)[C@H](CCCN=C(N)N)NC(=O)[C@@H](N)CC(=O)O)CCCC1)C(=O)N[C@@H](Cc1c[nH]cn1)C(=O)NC(C)(C)C(=O)N[C@@H](Cc1ccccc1)C(=O)O (H-DR[Ac5c]YVH[Aib]F-OH) | – | – | 1% | – | – |
| CC(C)[C@H](NC(=O)[C@H](Cc1ccc(O)cc1)NC(=O)C1(NC(=O)[C@H](CCCN=C(N)N)NC(=O)[C@@H](N)CC(=O)O)CCCC1)C(=O)N[C@@H](Cc1c[nH]cn1)C(=O)N(C)[C@@H](C)C(=O)N[C@@H](Cc1ccccc1)C(=O)O (H-DR[Ac5c]YVH[NMeA]F-OH) | – | – | 22% | – | – |
| CC[C@H](C)[C@H](NC(=O)[C@H](Cc1ccc(O)cc1)NC(=O)C(C)(C)NC(=O)[C@H](CCCN=C(N)N)NC(=O)[C@@H](N)CC(=O)O)C(=O)N[C@@H](Cc1c[nH]cn1)C(=O)N1CCC[C@H]1C(=O)N[C@@H](Cc1ccccc1)C(=O)O (H-DR[Aib]YIHPF-OH) | – | – | 1% | – | – |
| CC[C@H](C)[C@H](NC(=O)C(C)(C)NC(=O)[C@H](Cc1c[nH]cn1)NC(=O)[C@@H](NC(=O)[C@H](Cc1ccc(O)cc1)NC(=O)[C@@H](NC(=O)[C@H](CCCN=C(N)N)NC(=O)CNC)C(C)C)[C@@H](C)CC)C(=O)O (H-[Sar]RVYIH[Aib]I-OH) | 0 | 8 | – | 60 | – |
| CC[C@H](C)[C@H](NC(=O)[C@H](C)N(C)C(=O)[C@H](Cc1c[nH]cn1)NC(=O)[C@@H](NC(=O)[C@H](Cc1ccc(O)cc1)NC(=O)[C@@H](NC(=O)[C@H](CCCN=C(N)N)NC(=O)CNC)C(C)C)[C@@H](C)CC)C(=O)O (H-[Sar]RVYIH[NMeA]I-OH) | 0 | 8.4 | – | 20 | – |
| CC[C@H](C)[C@H](NC(=O)[C@@H]1CCCN1C(=O)[C@H](Cc1c[nH]cn1)NC(=O)C1(NC(=O)[C@H](Cc2ccc(O)cc2)NC(=O)[C@@H](NC(=O)[C@H](CCCN=C(N)N)NC(=O)CNC)C(C)C)CCCC1)C(=O)O (H-[Sar]RVY[Ac5c]HPI-OH) | 0 | 8.3 | – | 10 | – |
